Measured values from ChEMBL document CHEMBL4118027, “Preussilides A-F, Bicyclic Polyketides from the Endophytic Fungus Preussia similis with Antiproliferative Activity” (J Nat Prod, 2017).
In brackets after ≈: the same amount, converted by molar mass. Activity calls are given as the source filed them. The rule behind the calls is not given here.

Assays:
Mucor plumbeus = assay: Antifungal activity against Mucor plumbeus MUCL 49355 by serial dilution method; type: functional
Sclerotinia sclerotiorum = assay: Antifungal activity against Sclerotinia sclerotiorum DSM 1946 at 100 ug/disk after 5 days by disk diffusion assay; type: functional; settings: DSM 1946, 120 h, read-out: IZ
Method in brief: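 Disk diffusion on YMG medium seeded with a mycelial suspension of the non-sporulating test fungus. Paper disks carried […] compound. Nystatin at 20 μg/disk was the positive control. Inhibition zone diameter (mm) was read after 5 days.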

Staphylococcus aureus = assay: Antibacterial activity against Staphylococcus aureus DSM 346 by serial dilution method; type: functional, organism-based
Setaria italica = assay: Phytotoxicity against Setaria italica assessed as inhibition of seedling germination at 100 ug/disk; type: functional, organism-based
U2OS [1] = assay: Cell cycle arrest in human U2OS cells assessed as accumulation at S phase at 5 ug/ml after 18 hrs by propidium iodide staining based flow cytometry (reference value: 19%); type: functional
Method in brief: (§1)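 U2OS were seeded at 7 × 10^5/well in six-well plates and exposed to 5 or 10 μg/mL for 18 h after spreading, with untreated and DMSO mock controls. Cells were trypsinized, fixed in 2% PFA/PBS, then in ice-cold methanol 30 min. Staining: anti-tubulin/anti-lamin antibodies plus RNase A and propidium iodide. Flow cytometry assigned G1, S, G2-M and sub-G1 by DNA content.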

U2OS [2] = assay: Cell cycle arrest in human U2OS cells assessed as accumulation at G1 phase at 10 ug/ml after 18 hrs by propidium iodide staining based flow cytometry (reference value: 50.1%); type: functional; method in brief: as §1
U2OS [3] = assay: Cell cycle arrest in human U2OS cells assessed as accumulation at S phase at 10 ug/ml after 18 hrs by propidium iodide staining based flow cytometry (reference value: 19%); type: functional; method in brief: as §1
U2OS [4] = assay: Ratio of compound effect for induction of multipolar and duplicated spindle formation to compound effect for cytotoxicity for human U2OS cells; type: functional
Method in brief: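 Spindle arm: U2OS in DMEM (4.5 g/L glucose, 10% FBS) at 37 °C, 7% CO2, on fibronectin-coated coverslips, adhered 16 h. Treated 24 h at 0.25–10 μg/mL (diluted from 1 mg/mL DMSO stock) with a DMSO control, PFA-fixed, and anti-α-tubulin immunostained to score mitotic spindles. Cytotoxicity arm: 5-day MTT. Ratio compares spindle-inducing concentration with cytotoxic concentration.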

U2OS [5] = assay: Induction of apoptosis in human U2OS cells assessed as caspase-3/7 cleavage at 5 ug/ml after 18 hrs by caspase-3/7 green reagent based flow cytometry (reference value: 8.04%)

MIC (Mucor plumbeus): 37.5 µg/mL (≈ 94.6 µM)
SMILES: CC(=O)CC1=C(C)C=C2C[C@@H](C)C(=O)[C@@H](C)[C@@H]2[C@H]1/C=C(C)/C=C(C)/C=C/C(=O)O
zone of inhibition at 100 µg/disc (Sclerotinia sclerotiorum): 29 mm
Activity (Staphylococcus aureus): inactive
Activity (Setaria italica): inactive
Activity (U2OS [1]): 17.4%
Activity (U2OS [2]): 50.7%
Activity (U2OS [3]): 9.62%
Ratio (U2OS [4]): 10 - 20
Activity (U2OS [5]): 3.45%
